Results as given in ChEMBL document CHEMBL1142964, “Synthesis and biological evaluation of [18F]bicalutamide, 4-[76Br]bromobicalutamide, and 4-[76Br]bromo-thiobicalutamide as non-steroidal androgens for prostate cancer imaging” (J Med Chem, 2007).

Key:
Androgen receptor = biological target: T1, Androgen receptor (Rattus norvegicus, UniProt P15207); assay: Binding affinity to rat AR
T1 sequence (P15207 whole entry): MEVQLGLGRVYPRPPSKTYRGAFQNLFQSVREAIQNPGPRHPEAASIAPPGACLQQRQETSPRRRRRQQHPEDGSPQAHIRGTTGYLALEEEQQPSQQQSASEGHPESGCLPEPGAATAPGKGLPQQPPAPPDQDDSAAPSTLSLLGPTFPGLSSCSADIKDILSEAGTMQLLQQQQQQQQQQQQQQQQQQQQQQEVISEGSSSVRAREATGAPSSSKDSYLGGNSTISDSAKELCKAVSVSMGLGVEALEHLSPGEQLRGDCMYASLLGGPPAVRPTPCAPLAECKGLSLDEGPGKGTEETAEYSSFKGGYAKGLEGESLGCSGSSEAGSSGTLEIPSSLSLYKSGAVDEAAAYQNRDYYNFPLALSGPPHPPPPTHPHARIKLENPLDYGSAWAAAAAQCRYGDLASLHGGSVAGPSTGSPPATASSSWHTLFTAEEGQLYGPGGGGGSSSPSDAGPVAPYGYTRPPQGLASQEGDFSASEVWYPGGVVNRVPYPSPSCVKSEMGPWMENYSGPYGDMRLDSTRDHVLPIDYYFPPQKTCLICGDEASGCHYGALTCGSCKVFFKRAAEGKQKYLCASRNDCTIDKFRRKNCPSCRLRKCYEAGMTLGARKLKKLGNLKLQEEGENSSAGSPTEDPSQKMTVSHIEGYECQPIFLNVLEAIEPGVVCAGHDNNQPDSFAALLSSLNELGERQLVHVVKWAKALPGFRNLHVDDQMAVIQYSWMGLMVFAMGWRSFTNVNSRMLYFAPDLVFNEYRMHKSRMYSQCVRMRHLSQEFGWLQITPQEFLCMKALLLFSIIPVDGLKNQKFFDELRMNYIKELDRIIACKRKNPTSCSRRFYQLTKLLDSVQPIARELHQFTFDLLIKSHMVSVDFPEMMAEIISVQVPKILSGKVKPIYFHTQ

[1] = Biodistribution in kidney of iv dosed CWR22 tumor bearing mouse with 17alpha-methyltestosterone-induced androgen block after 90 min; type: ADME, organism-based; conditions: human, in vivo, 1.5 h
Outline: (§1)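 Mature male mice (25 g) bearing flank CWR22 prostate tumors received DES (0.2 mg in 0.1 mL sesame oil, sc) 24 and 3 h before the tracer. 76Br-tracer, 6 µCi/animal in 10% ethanol-saline, was given iv by tail vein. Mice were killed at 30 or 90 min. Block set was co-injected with 8 µg 17α-methyltestosterone. Five animals per point. Results are %ID/g.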

[2] = Biodistribution in kidney of iv dosed CWR22 tumor bearing mouse after 60 min; type: ADME, organism-based; conditions: human, read-out: Drug uptake
[3] = Biodistribution in blood of iv dosed CWR22 tumor bearing mouse with 17alpha-methyltestosterone-induced androgen block after 90 min; type: ADME, organism-based; conditions: human, read-out: Drug uptake; outline: as §1
[4] = Biodistribution in prostate of iv dosed Sprague-Dawley rat after 1 hr; type: ADME, organism-based, Prostate gland; conditions: read-out: Drug uptake
Outline: (§2)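 76Br-tracer in 10% ethanol-saline, given iv by tail vein to mature male Sprague-Dawley rats (250 g) castrated 7 days before. Doses were 4 µCi/animal (1 h) and 7 µCi/animal (18 h). Block group used testes-intact rats, with the AR saturated by endogenous androgen. Five animals per group. Tissues were excised, weighed, saline-washed, blotted and counted. %ID/g was taken against injected-dose standards.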

Liver = assay: Biodistribution in liver of iv dosed testis-intact Sprague-Dawley rat after 18 hrs block; type: ADME, organism-based; conditions: in vivo; outline: as §2
Kidney [5] = assay: Biodistribution in kidney of iv dosed testis-intact Sprague-Dawley rat after 18 hrs block; type: ADME, organism-based; conditions: in vivo; outline: as §2
[6] = Biodistribution in prostate of iv dosed CWR22 tumor bearing mouse after 60 min; type: ADME, organism-based, Prostate gland; conditions: human, read-out: Drug uptake
Prostate gland [7] = assay: Biodistribution in prostate of iv dosed testis-intact Sprague-Dawley rat after 18 hrs block; type: ADME, organism-based; conditions: in vivo; outline: as §2
Kidney [8] = assay: Biodistribution in kidney of iv dosed testis-intact Sprague-Dawley rat after 1 hr block; type: ADME, organism-based; conditions: in vivo; outline: as §2
[9] = Biodistribution in muscle of iv dosed CWR22 tumor bearing mouse after 60 min; type: ADME, organism-based, Muscle tissue; conditions: human, read-out: Drug uptake
[10] = Biodistribution in blood of iv dosed CWR22 tumor bearing mouse after 30 min; type: ADME, organism-based; conditions: human, read-out: Drug uptake; outline: as §1
[11] = Biodistribution in muscle of iv dosed CWR22 tumor bearing mouse with 17alpha-methyltestosterone-induced androgen block after 90 min; type: ADME, organism-based; conditions: human, read-out: Drug uptake; outline: as §1
[12] = Biodistribution in blood of iv dosed CWR22 tumor bearing mouse after 60 min; type: ADME, organism-based; conditions: human, in vivo, 1 h
[13] = Biodistribution in liver of iv dosed Sprague-Dawley rat after 18 hrs; type: ADME, organism-based; conditions: read-out: Drug uptake; outline: as §2
[14] = Biodistribution in kidney of iv dosed Sprague-Dawley rat after 18 hrs; type: ADME, organism-based; conditions: read-out: Drug uptake; outline: as §2
Muscle tissue [15] = assay: Biodistribution in muscle of iv dosed testis-intact Sprague-Dawley rat after 18 hrs block; type: ADME, organism-based; conditions: in vivo; outline: as §2
[16] = Biodistribution in kidney of iv dosed Sprague-Dawley rat after 1 hr; type: ADME, organism-based; conditions: read-out: Drug uptake; outline: as §2
[17] = Biodistribution in blood of iv dosed Sprague-Dawley rat after 18 hrs; type: ADME, organism-based; conditions: read-out: Drug uptake; outline: as §2
Prostate gland [18] = assay: Biodistribution in prostate of iv dosed testis-intact Sprague-Dawley rat after 1 hr block; type: ADME, organism-based; conditions: in vivo; outline: as §2
Muscle tissue [19] = assay: Biodistribution in muscle of iv dosed testis-intact Sprague-Dawley rat after 1 hr block; type: ADME, organism-based; conditions: in vivo; outline: as §2
[20] = Ratio of drug uptake in prostate to muscle in iv dosed Sprague-Dawley rat after 1 hr; type: ADME, organism-based, Prostate gland; conditions: in vivo
Outline: (§3)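 Castrated male Sprague-Dawley rats were dosed iv (tail vein) with 4 µCi 76Br-tracer in 10% ethanol-saline and killed at 1 h, five per group. Tissues were weighed and counted and %ID/g calculated against dose standards. Ratios are prostate %ID/g over blood or muscle %ID/g.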

[21] = Biodistribution in bone of iv dosed Sprague-Dawley rat after 1 hr; type: ADME, organism-based, Bone element; conditions: read-out: Drug uptake; outline: as §2
[22] = Biodistribution in tumor of iv dosed CWR22 tumor bearing mouse after 30 min; type: ADME, organism-based; conditions: human, read-out: Drug uptake; outline: as §1
[23] = Biodistribution in liver of iv dosed CWR22 tumor bearing mouse after 30 min; type: ADME, organism-based; conditions: human, read-out: Drug uptake; outline: as §1
[24] = Biodistribution in muscle of iv dosed Sprague-Dawley rat after 1 hr; type: ADME, organism-based, Muscle tissue; conditions: read-out: Drug uptake; outline: as §2
[25] = Biodistribution in muscle of iv dosed CWR22 tumor bearing mouse after 30 min; type: ADME, organism-based, Muscle tissue; conditions: human, read-out: Drug uptake; outline: as §1
[26] = Biodistribution in liver of iv dosed Sprague-Dawley rat after 1 hr; type: ADME, organism-based; conditions: read-out: Drug uptake; outline: as §2
[27] = Biodistribution in liver of iv dosed CWR22 tumor bearing mouse with 17alpha-methyltestosterone-induced androgen block after 90 min; type: ADME, organism-based; conditions: human, in vivo, 1.5 h; outline: as §1
Bone [28] = assay: Biodistribution in bone of iv dosed testis-intact Sprague-Dawley rat after 1 hr block; type: ADME, organism-based, Bone element; conditions: in vivo; outline: as §2
[29] = Biodistribution in prostate of iv dosed CWR22 tumor bearing mouse after 30 min; type: ADME, organism-based, Prostate gland; conditions: human, read-out: Drug uptake; outline: as §1
[30] = Biodistribution in bone of iv dosed Sprague-Dawley rat after 18 hrs; type: ADME, organism-based, Bone element; conditions: read-out: Drug uptake; outline: as §2
[31] = Ratio of drug uptake in prostate to blood in iv dosed Sprague-Dawley rat after 1 hr; type: ADME, organism-based, Prostate gland; outline: as §3
[32] = Biodistribution in liver of iv dosed testis-intact Sprague-Dawley rat after 1 hr block; type: ADME, organism-based; conditions: male, read-out: Drug uptake; outline: as §2
Blood [33] = assay: Biodistribution in blood of iv dosed testis-intact Sprague-Dawley rat after 1 hr block; type: ADME, organism-based; conditions: in vivo; outline: as §2
[34] = Biodistribution in kidney of iv dosed CWR22 tumor bearing mouse after 30 min; type: ADME, organism-based; conditions: human, read-out: Drug uptake; outline: as §1
[35] = Biodistribution in tumor of iv dosed CWR22 tumor bearing mouse after 60 min; type: ADME, organism-based; conditions: human, read-out: Drug uptake
[36] = Biodistribution in blood of iv dosed Sprague-Dawley rat after 1 hr; type: ADME, organism-based; conditions: read-out: Drug uptake; outline: as §2
[37] = Biodistribution in tumor of iv dosed CWR22 tumor bearing mouse with 17alpha-methyltestosterone-induced androgen block after 90 min; type: ADME, organism-based; conditions: human, in vivo, 1.5 h; outline: as §1
Bone [38] = assay: Biodistribution in bone of iv dosed testis-intact Sprague-Dawley rat after 18 hrs block; type: ADME, organism-based, Bone element; conditions: in vivo; outline: as §2
Blood [39] = assay: Biodistribution in blood of iv dosed testis-intact Sprague-Dawley rat after 18 hrs block; type: ADME, organism-based; conditions: in vivo; outline: as §2
[40] = Biodistribution in liver of iv dosed CWR22 tumor bearing mouse after 60 min; type: ADME, organism-based; conditions: human, read-out: Drug uptake
[41] = Biodistribution in prostate of iv dosed Sprague-Dawley rat after 18 hrs; type: ADME, organism-based, Prostate gland; conditions: read-out: Drug uptake; outline: as §2
[42] = Biodistribution in muscle of iv dosed Sprague-Dawley rat after 18 hrs; type: ADME, organism-based, Muscle tissue; conditions: read-out: Drug uptake; outline: as §2
[43] = Biodistribution in prostate of iv dosed CWR22 tumor bearing mouse with 17alpha-methyltestosterone-induced androgen block after 90 min; type: ADME, organism-based, Prostate gland; conditions: human, read-out: Drug uptake; outline: as §1

CC(O)(CS(=O)(=O)c1ccc(Br)cc1)C(=O)Nc1ccc(C#N)c(C(F)(F)F)c1 (stereo not given)
Kd (Androgen receptor): 110 nM

CC(O)(CS(=O)(=O)c1ccc([76Br])cc1)C(=O)Nc1ccc(C#N)c(C(F)(F)F)c1 (stereo not given)
Drug uptake [1]: 7.6 % ID/g | tissue uptake at 1 h [2]: 7.8 %ID/g | tissue uptake at 1.5 h [3]: 3 %ID/g | tissue uptake at 1 h [4]: 1 %ID/g | Drug uptake (Liver): 0.36 % ID/g | Drug uptake (Kidney [5]): 0.26 % ID/g | tissue uptake at 1 h [6]: 2.8 %ID/g | Drug uptake (Prostate gland [7]): 0.22 % ID/g | Drug uptake (Kidney [8]): 1 % ID/g | tissue uptake at 1 h [9]: 2.9 %ID/g | tissue uptake at 0.5 h [10]: 2.7 %ID/g | tissue uptake at 1.5 h [11]: 2.8 %ID/g | Drug uptake [12]: 3.5 % ID/g | tissue uptake at 18 h [13]: 0.56 %ID/g | tissue uptake at 18 h [14]: 0.36 %ID/g | Drug uptake (Muscle tissue [15]): 0.11 % ID/g | tissue uptake at 1 h [16]: 1 %ID/g | tissue uptake at 18 h [17]: 0.34 %ID/g | Drug uptake (Prostate gland [18]): 0.68 % ID/g | Drug uptake (Muscle tissue [19]): 0.38 % ID/g | Ratio [20]: 2.9 | tissue uptake at 1 h [21]: 0.28 %ID/g | tissue uptake at 0.5 h [22]: 2.5 %ID/g | tissue uptake at 0.5 h [23]: 15 %ID/g | tissue uptake at 1 h [24]: 0.34 %ID/g | tissue uptake at 0.5 h [25]: 2.5 %ID/g | tissue uptake at 1 h [26]: 2.1 %ID/g | Drug uptake [27]: 14 % ID/g | Drug uptake (Bone [28]): 0.31 % ID/g | tissue uptake at 0.5 h [29]: 2.2 %ID/g | tissue uptake at 18 h [30]: 0.13 %ID/g | Kp at 1 h [31]: 1.8 | tissue uptake at 1 h [32]: 2.5 %ID/g | Drug uptake (Blood [33]): 0.62 % ID/g | tissue uptake at 0.5 h [34]: 7.2 %ID/g | tissue uptake at 1 h [35]: 3.8 %ID/g | tissue uptake at 1 h [36]: 0.56 %ID/g | Drug uptake [37]: 4.5 % ID/g | Drug uptake (Bone [38]): 0.12 % ID/g | Drug uptake (Blood [39]): 0.29 % ID/g | tissue uptake at 1 h [40]: 18 %ID/g | tissue uptake at 18 h [41]: 0.27 %ID/g | tissue uptake at 18 h [42]: 0.15 %ID/g | tissue uptake at 1.5 h [43]: 3.4 %ID/g
